INS-1E ATP HTS: preserves ATP levels in cytokine-treated INS-1E cells | INS-1E cytokine-induced death, ATP luminescence, 48 h; normalised: neutral wells 0, positive control 100 | protection from cytokine-induced ATP loss, % at 10 µM | 20,000 tested, 0.1% active;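 active = mean replicate protection from cytokine-induced ATP loss at least 50% and at least 75% of replicates each reaching 50%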
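Test system: INS-1E rat cells | Quantity: 8000 cells per well | Medium: Phenol-red-free RPMI with 5% fetal bovine serum | Reagent: Cytokine cocktail of IFN-γ, TNF-α and IL-1β | Doses: One compound concentration, pin transfer | Timing: 48 h co-treatment, 10 min post-lysis read | Technique: Luminescent ATP assay (CellTiter-Glo)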
T cruzi intra: intracellular Trypanosoma cruzi inhibition | AID 651903 | activity score (inhibition), % at 5.01 µM | intracellular Trypanosoma cruzi in host cells, plate reader | 22,000 tested, 4.9% active; in the data active = activity score above about 55%;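 also: parasites and compound incubated about four days before reading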
YB-1 expression: YB-1 expression inhibition | delta delta Cp (YB-1 minus CDIP) (concentration not given with the values) | U2OS, qRT-PCR YB-1 vs CDIP delta delta Cp, 16 h; stronger effect = higher value; zero = DMSO, each unit about twofold | 30,000 tested, 0.37% active;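 active = delta delta Cp rounded down to an integer at or above 3, about 3 SD of DMSO wells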;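 also: higher means less YB-1 transcript or more CDIP transcript relative to DMSO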
A number is an active result; – = inactive; ? = inconclusive; · = no result given. The sample as a whole holds a higher share of hits than the screen did.

SMILES	INS-1E ATP HTS	T cruzi intra	YB-1 expression
C[C@H](CO)N1C[C@H](C)[C@H](CN(C)CC2CCCCC2)Oc2ccc(NC(=O)Nc3ccc4c(c3)OCO4)cc2CC1=O	–	–	–
C[C@H]1CN([C@@H](C)CO)C(=O)c2cc(NC(=O)Nc3cccc4ccccc34)ccc2O[C@@H]1CN(C)Cc1ccc2c(c1)OCO2	–	–	–
COc1ccc(NC(=O)Nc2ccc3c(c2)C(=O)N([C@H](C)CO)C[C@H](C)[C@H](CN(C)C(=O)Nc2ccc(OC)cc2)OCCCC[C@@H](C)O3)cc1	–	–	–
O=c1cc(O)c2sc3nc(-c4cccnc4)c4c(c3c2[nH]1)CCCC4	·	·	–
C[C@H]1[C@H]2OC3=C(C(=O)OC3(C)O)C(=O)[C@]1(C)[C@H]1CCCC[C@]1(O)[C@H]2O (some centres undefined)	·	·	–
CC(=O)/C=C\[C@@H]1[C@@]2(C)CCCC(C)(C)C2CC[C@@]1(C)O (some centres undefined)	·	·	–
C[C@@H]1CCCCO[C@@H](CN(C)S(=O)(=O)c2cccs2)[C@@H](C)CN([C@H](C)CO)C(=O)c2cc(NC(=O)Nc3ccc(C(F)(F)F)cc3)ccc2O1	–	66.6	–
C[C@@H]1CCCCO[C@@H](CN(C)C(=O)NC2CCCCC2)[C@@H](C)CN([C@H](C)CO)C(=O)c2cc(NC(=O)Nc3ccc(C(F)(F)F)cc3)ccc2O1	–	72	–
C[C@@H]1CN([C@@H](C)CO)C(=O)Cc2cc(NC(=O)Cc3cn(C)c4ccccc34)ccc2O[C@@H]1CN(C)Cc1ccc(Oc2ccccc2)cc1	–	–	–
COc1ccc(-n2c(CC#N)nnc2SCc2c(C)c(C)c(C)c(C)c2C)cc1	·	·	–
c1ccc(Oc2nc(Oc3ccccc3)nc(Oc3ccccc3)n2)cc1	·	·	–
COc1ccc(NC(=O)Nc2ccc3c(c2)C(=O)N([C@H](C)CO)C[C@H](C)[C@H](CN(C)C(=O)Nc2ccc(C(F)(F)F)cc2)OCCCC[C@@H](C)O3)cc1	–	–	–
CC(C)NC(=O)Nc1ccc2c(c1)CC(=O)N([C@@H](C)CO)C[C@@H](C)[C@@H](CN(C)Cc1ccc(C(F)(F)F)cc1)O2	–	–	–
O=C1CC(c2ccccc2)C(=O)N1c1cc(Cl)cc(Cl)c1 (centres undefined)	·	·	–
C[C@@H]1CN([C@H](C)CO)C(=O)c2cccc(NS(=O)(=O)c3ccccc3)c2O[C@H]1CN(C)Cc1ccc(C(=O)Nc2ccccc2N)cc1	–	–	–
C[C@@H]1CN([C@H](C)CO)C(=O)Cc2cc(NC(=O)CCCCCC(=O)Nc3ccccc3N)ccc2O[C@@H]1CN(C)Cc1ccncc1	–	–	–
Cc1ccc(S(=O)(=O)Nc2cccc3c2O[C@@H](CN(C)Cc2ccc4c(c2)OCO4)[C@@H](C)CN([C@H](C)CO)C3=O)cc1	–	–	–
C[C@@H]1CCCCO[C@H](CN(C)S(=O)(=O)c2cccs2)[C@@H](C)CN([C@H](C)CO)C(=O)c2cc(NC(=O)Nc3ccc4c(c3)OCO4)ccc2O1	–	–	–
C[C@H]1CN([C@@H](C)CO)C(=O)c2cccc(NS(=O)(=O)c3ccc(F)cc3)c2O[C@H]1CN(C)Cc1ccc(C(=O)Nc2ccccc2N)cc1	–	60	–
CC(C)(C)C1CCc2c(sc3nc(-c4cccs4)oc(=O)c23)C1 (centres undefined)	·	·	–
COc1cc(C2OCC3C(C)C=C(C)C2C3C)ccc1O (centres undefined)	·	·	–
C[C@@H]1CN([C@@H](C)CO)C(=O)Cc2cc(NC(=O)C3CCCCC3)ccc2O[C@@H]1CN(C)Cc1ccc(C(F)(F)F)cc1	–	–	–
COc1ccc(NC(=O)N(C)C[C@H]2OCCCC[C@@H](C)Oc3ccc(NC(=O)Nc4ccc(C(F)(F)F)cc4)cc3C(=O)N([C@H](C)CO)C[C@@H]2C)cc1	–	57	–
C[C@@H]1CN([C@H](C)CO)C(=O)Cc2cc(NC(=O)Cc3cn(C)c4ccccc34)ccc2O[C@H]1CN(C)Cc1ccc(Oc2ccccc2)cc1	–	77.7	–
C[C@@H]1CN([C@@H](C)CO)C(=O)c2cccc(NC(=O)Nc3ccccc3)c2O[C@@H]1CN(C)Cc1ccc(C(=O)Nc2ccccc2N)cc1	–	66.4	–
SMILES	INS-1E ATP HTS	T cruzi intra	YB-1 expression
C[C@H]1CN([C@@H](C)CO)C(=O)c2cccc(NC(=O)c3cnccn3)c2O[C@@H]1CN(C)Cc1ccc(C(=O)Nc2ccccc2N)cc1	–	?	–
C[C@H]1CN([C@@H](C)CO)C(=O)Cc2cc(NC(=O)C3CC3)ccc2O[C@@H]1CN(C)Cc1ccc(C(=O)Nc2ccccc2N)cc1	–	–	–
Cc1nc2c(cnn2-c2ccccc2)c(=O)n1NC(=O)Nc1ccc(Cl)c(Cl)c1	·	·	9.9
COc1ccc(CN(C)C[C@H]2Oc3ccc(NC(=O)Cc4cn(C)c5ccccc45)cc3CC(=O)N([C@@H](C)CO)C[C@@H]2C)cc1	–	61	–
c1ccc2c(c1)oc1c(N3CCCCC3)ncnc12	·	·	–
CO[C@H]1C[C@@H]2CC[C@@H](C)[C@@](O)(O2)C(=O)C(=O)N2CCCC[C@H]2C(=O)O[C@H]([C@H](C)C[C@@H]2CC[C@@H](O)[C@H](OC)C2)CC(=O)[C@H](C)/C=C(\C)[C@@H](O)[C@@H](OC)C(=O)[C@H](C)C[C@H](C)/C=C/C=C/C=C\1C	·	·	–
C[C@H](CO)N1C[C@H](C)[C@@H](CN(C)S(=O)(=O)c2ccc(Cl)cc2)Oc2c(NC(=O)c3nc4ccccc4s3)cccc2C1=O	–	66.2	–
Cc1cc(C(=O)Nc2cccc3c2O[C@H](CN(C)Cc2ccc(C(=O)Nc4ccccc4N)cc2)[C@H](C)CN([C@@H](C)CO)C3=O)n(C)n1	60.0	–	–
C[C@@H]1CCCCO[C@@H](CN(C)Cc2ccc(Cl)c(Cl)c2)[C@@H](C)CN([C@H](C)CO)C(=O)c2cc(NS(=O)(=O)c3ccc(F)cc3)ccc2O1	–	55.9	–
C[C@H]1CN([C@@H](C)CO)C(=O)Cc2cc(NC(=O)Cc3ccccc3)ccc2O[C@@H]1CN(C)Cc1ccccc1	–	–	–
C[C@@H]1C[C@@H]2O[C@H]2/C=C/C=C\C(=O)Cc2c(Cl)c(O)cc(O)c2C(=O)O1	·	·	–
C[C@H](CO)N1C[C@H](C)[C@H](CN(C)C)Oc2ncc(-c3cccc(F)c3)cc2C1=O	·	71	–
Cc1ccc2c(c1O)C(=O)c1ccc(O[C@@H]3O[C@H](CO[C@@H]4OC[C@@H](O)[C@H](O)[C@H]4O)[C@@H](O)[C@H](O)[C@H]3O)cc1C2=O	·	·	–
CC(C)(C)NC(=O)C[n+]1cccc(/C=N/O)c1	·	·	–
Cc1ccc(S(=O)(=O)N(C)C[C@H]2Oc3c(NC(=O)Nc4ccc(C(F)(F)F)cc4)cccc3C(=O)N([C@H](C)CO)C[C@@H]2C)cc1	–	–	–
C[C@H](CO)N1C[C@H](C)[C@@H](CN(C)Cc2ccc(Oc3ccccc3)cc2)Oc2ccc(NC(=O)Nc3ccc(C(F)(F)F)cc3)cc2C1=O	–	–	–
C[C@H]1CN([C@@H](C)CO)C(=O)c2cccc(NC(=O)c3ccncc3)c2O[C@@H]1CN(C)CC1CCCCC1	–	86.1	–
COc1ccc(NC(=O)Nc2ccc3c(c2)C(=O)N([C@H](C)CO)C[C@H](C)[C@H](CN(C)Cc2ccc(C(=O)Nc4ccccc4N)cc2)O3)cc1	–	–	–
C[C@@H]1CCCCO[C@@H](CN(C)Cc2ccc(Cl)c(Cl)c2)[C@@H](C)CN([C@H](C)CO)C(=O)c2cc(NC(=O)C3CCCCC3)ccc2O1	–	87.9	–
C[C@@H]1CN([C@H](C)CO)C(=O)Cc2cc(NS(C)(=O)=O)ccc2O[C@@H]1CN(C)Cc1ccc(C(=O)Nc2ccccc2N)cc1	–	–	–
CC(C)Oc1ccc2c(=O)cc(-c3ccccc3)oc2c1	·	·	–
CCc1ccc(C(=O)CC2OC(=O)c3c2ccc(OC)c3OC)cc1 (centres undefined)	·	·	–
C[C@@H]1CN([C@H](C)CO)C(=O)c2cccc(NC(=O)Nc3cccc4ccccc34)c2O[C@H]1CN(C)C(=O)Nc1ccc(C(F)(F)F)cc1	–	–	–

Screening results (PubChem)
